Assay results taken from the RNAGym collection of RNA variant scans (doi:10.1002/anie.201605470).

B1: Osa-1-4 twister ribozyme (parent)
chain: CCGCCUAACACUGCCAAUGCCGGUCCCAAGCCCGGAUAAAAGUGGAGGGGGCGG

Variants of: B1
Test: self-cleavage, relative activity (ratio to wild type); higher = more cleavage; co-transcriptional
How it was run: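 In vitro transcription at 37 °C for 2 h allowed the twister ribozyme to cleave itself as it was made. Its 54-nucleotide Oryza sativa template had been synthesised with 97 % wild-type base and 1 % of each other base at the 48 positions downstream of the cleavage site. A template-switching oligonucleotide was used for reverse transcription, followed by PCR amplification and deep sequencing. Whether reads carried upstream sequence set the cleavage status, and relative activity is the fraction cleaved normalised to wild type.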

In order of rising self-cleavage:
1. CCGCCUAACACUGCCAAUGCCGGUCCGAAGCCCGGAUAAAAGUGGCGGGGGCGG [A46C C27G]  0.01
2. CCGCCUAACACUGCCAAUGCCGGUCCCAAACCCGGAUAAAAGUGGCGGGGGCGG [A46C G30A]  0.01
3. CCGCCUAACACUGCCAAUGCCGGUCCCAAGCCCGGAUAAAAGUGGCCGGGGCGG [A46C G47C]  0.02
4. CCGCCUAACACUGCCAAUGCCGCUCCCAAGCCCGGAUAAAAGUGGCGGGGGCGG [A46C G23C]  0.02
5. CCGCCUAACACUGCCAAUGCCGGUCCCAAGCCGGGAUAAAAGUGGCGGGGGCGG [A46C C33G]  0.02
6. CCGCCUAACACUGCCAAUGCCGGUCCCAACCCCGGAUAAAAGUGGCGGGGGCGG [A46C G30C]  0.02
7. CCGCCUAACACUGCCAAUGCCGGUCCCAAUCCCGGAUAAAAGUGGCGGGGGCGG [A46C G30U]  0.02
8. CCGCCUAACACUGCCAAUGCCGGUGCCAAGCCCGGAUAAAAGUGGCGGGGGCGG [A46C C25G]  0.02
9. CCGCCUAACACUGCCAAUGCCGGUCCCAAGCCCGGAUAAAAGUGGCGUGGGCGG [A46C G48U]  0.02
10. CCGCCUAACACUGCCAAUGCCGGUCCCAAGCCCGGAUAAAAGUGUCGGGGGCGG [A46C G45U]  0.02
11. CCGCCUACCACUGCCAAUGCCGGUCCCAAGCCCGGAUAAAAGUGGGGGGGGCGG [A46G A8C]  0.03
12. CCGCCUAUCACUGCCAAUGCCGGUCCCAAGCCCGGAUAAAAGUGGGGGGGGCGG [A46G A8U]  0.03
13. CCGCCUAACACUGCCAAUGCCGUUCCCAAGCCCGGAUAAAAGUGGCGGGGGCGG [A46C G23U]  0.03
14. CCGCCUAACACUGCCAAUGCCGGUCCCAAGCCUGGAUAAAAGUGGCGGGGGCGG [A46C C33U]  0.03
15. CCGCCUAACACUGCCAAUGCCGGUCCAAAGCCCGGAUAAAAGUGGCGGGGGCGG [A46C C27A]  0.03
16. CCGCCUAACACGGCCAAUGCCGGUCCCAAGCCCGGAUAAAAGUGGCGGGGGCGG [A46C U12G]  0.03
17. CCGCCUAACACUGCCAAUGCCGGUCCCAAGCCCGGAUAAAAGUGGCGGCGGCGG [A46C G49C]  0.03
18. CCGCCUAACACUGCCAAUGCCGGUACCAAGCCCGGAUAAAAGUGGCGGGGGCGG [A46C C25A]  0.03
19. CCGCCUAACACUGCCAAUGCCGGUCCCAAGCCCGGAUAAAAGUGGCGCGGGCGG [A46C G48C]  0.03
20. CCGCCUAACACUGCCAAUGCCGGUCCCAAGCCCGGAUAAAAGUGCCGGGGGCGG [A46C G45C]  0.03
21. CCGCCUAGCACUGCCAAUGCCGGUCCCAAGCCCGGAUAAAAGUGGGGGGGGCGG [A46G A8G]  0.04
22. CCGCCUAACACUGCCAAUGCCGGUCCCAAGCCCGGAUAAAAGUGGCUGGGGCGG [A46C G47U]  0.04
23. CCGCCUAACACUGCCAAUGCCGGUCCCAAGCCCGGAUAAAAGUGGCAGGGGCGG [A46C G47A]  0.04
24. CCGCCUAACACUGCCAAUGCCGAUCCCAAGCCCGGAUAAAAGUGGCGGGGGCGG [A46C G23A]  0.04
25. CCGCCUAACACUGCCAAUGCCGGUCCCAAGCCAGGAUAAAAGUGGCGGGGGCGG [A46C C33A]  0.04
26. CCGCCUAACACUGCCAAUGCCGGUCCCAAGCCCUGAUAAAAGUGGCGGGGGCGG [A46C G34U]  0.04
27. CCGCCUAACACUGCCAAUGCCGGUCCUAAGCCCGGAUAAAAGUGGCGGGGGCGG [A46C C27U]  0.04
28. CCGCCUAACACCGCCAAUGCCGGUCCCAAGCCCGGAUAAAAGUGGCGGGGGCGG [A46C U12C]  0.04
29. CCGCCUAACACUGCCAAUGCCGGUCCCAAGCCCGGAUAAAAGUGGCGGAGGCGG [A46C G49A]  0.04
30. CCGCCUAACACUGCCAAUGCCGGUCCCAAGCCCGGAUAAAAGUGGCGGUGGCGG [A46C G49U]  0.04
31. CCGCCUAACACUGCCAAUGCCGGUCCCAAGCCCGGAUAAAAGUGGCGGGGCCGG [A46C G51C]  0.04
32. CCGCCUAACACUGCCAAUGCCGGUCCCAAGCCCGGAUAAAAGUGGCGAGGGCGG [A46C G48A]  0.04
33. CCGCCUAACACUGCCAAUGCCGGUCCCAAGCCCCGAUAAAAGUGGCGGGGGCGG [A46C G34C]  0.05
34. CCGCCUAACACAGCCAAUGCCGGUCCCAAGCCCGGAUAAAAGUGGCGGGGGCGG [A46C U12A]  0.05
35. CCGCCUAACACUGCCAAUGCCGGUUCCAAGCCCGGAUAAAAGUGGCGGGGGCGG [A46C C25U]  0.05
36. CCGCCUAACACUGCCAAUGCCGGUCCCAAGCCCGGAUAAAAGUGGCGGGGUCGG [A46C G51U]  0.05
37. CCGCCUAACACUGCCAAUGCCGGUCCCAAGCCCGGAUAAAAGUGACGGGGGCGG [A46C G45A]  0.05
38. CCGCCUAACACUGCCAAUGCCGGUCCCAAGCCCAGAUAAAAGUGGCGGGGGCGG [A46C G34A]  0.06
39. CCGCCUAACACUGCCAAUGCUGGUCCCAAGCCCGGAUAAAAGUGGCGGGGGCGG [A46C C21U]  0.06
40. CCGCCUAACACUGCCAAUGCCGGUCCCAAGCCCGGAUAAAAGUGGCGGGGACGG [A46C G51A]  0.07
41. CCGCCUAACACUGCCAAUGCCGGUCCCAAGCCCGGAUAAAAGUGGCGGGGGAGG [A46C C52A]  0.07
42. CCGCCUAACACUGCCAAUGCCGGUCCCAAGCCCGGAUAAAAGUGGCGGGCGCGG [A46C G50C]  0.08
43. CCGCCUAACACUGCCAAUGCCGGUCCCAAGCCCGGAUAAAAGUGGCGGGGGCGC [A46C G54C]  0.08
44. CCGCCUAACACUGCCAAUGCCGGUCCCAAGCCCGGAUAAAAGUGGCGGGGGUGG [A46C C52U]  0.08
45. CCGCCUAACACUGCCAAUGCCGGUCCCAAGCCCGGAUAAAAGUGGCGGGUGCGG [A46C G50U]  0.09
46. CCGCCUAACACUGCCAAUGCCGGUCCCAAGCCCGGAUAAAAGUGGCGGGGGCGA [A46C G54A]  0.09
47. CCGCCUAACACUGCCAAUGCCGGUCCCAAGCCCGGAUAAAAGUGGCGGGGGGGG [A46C C52G]  0.09
48. CCGCCUAACACUGCCAAUGCCGGUCCCAAGCCCGGAUAAAAGUGGCGGGAGCGG [A46C G50A]  0.1
49. CCGCCUAACACUGCCAAUGCCGGUCCCAAGCCCGGAUAAAAGUGGCGGGGGCGU [A46C G54U]  0.19
